{
  "source": "paper PMC9066168",
  "about": "(RSC Advances, 2019)",
  "format_in_all_cases": "cell-based",
  "key": {"[1]": {"tested_on": "Staphylococcus epidermidis (MTCC 435)", "details": "0.1 mL of 50 mg mL^-1 in DMSO per 8 mm well, 18-24 h; NA = no activity"}, "[2]": {"tested_on": "human osteosarcoma cell line MG63", "experiment": "Antitumor MTT assay"}, "[3]": {"tested_on": "Candida albicans (MTCC 227)", "experiment": "microbe, parasite or virus in culture", "details": "for diameter of the inhibition zone, C. albicans: 0.1 mL of 50 mg mL^-1 in DMSO per 8 mm well, 18-24 h, NA = no activity"}, "[4]": {"tested_on": "methicillin resistant Staphylococcus aureus (MRSA)", "experiment": "microbe, parasite or virus in culture", "details": "for diameter of the inhibition zone, MRSA: 0.1 mL of 50 mg mL^-1 in DMSO per 8 mm well, 18-24 h, NA = no activity"}, "[5]": {"tested_on": "Staphylococcus aureus (MTCC 740)", "details": "0.1 mL of 50 mg mL^-1 in DMSO per 8 mm well, 18-24 h; NA = no activity"}, "[6]": {"tested_on": "Enterococcus faecalis (MTCC 439)", "experiment": "microbe, parasite or virus in culture"}, "[7]": {"tested_on": "Shigella flexneri (MTCC 1457)", "experiment": "microbe, parasite or virus in culture"}, "[8]": {"tested_on": "methicillin resistant Staphylococcus aureus (MRSA)", "experiment": "Minimum inhibitory concentration, agar dilution method", "details": "24 h, read-out: Minimum inhibitory concentration, MRSA", "how_it_was_run": "(§1)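 Bacteria were grown from a loopful in broth at 37 °C for 4 h and adjusted to McFarland turbidity, about (1 to 2) × 10^8 CFU per mL. Test compound in DMSO was mixed into Muller Hinton agar over 0.001–2 mg mL−1. Plates were swab-inoculated with 0.1 mL culture and held at 37 °C for 24 h. MIC was the lowest concentration preventing visible growth, with DMSO as control.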"}, "[9]": {"tested_on": "Staphylococcus aureus (MTCC 740)", "experiment": "Minimum inhibitory concentration, agar dilution method", "details": "MTCC740, 24 h, read-out: Minimum inhibitory concentration, S. Aureus"}, "[10]": {"tested_on": "Staphylococcus epidermidis (MTCC 435)", "experiment": "Minimum inhibitory concentration, agar dilution method", "details": "MTCC435, 24 h, read-out: Minimum inhibitory concentration, S. epidermidis"}, "[11]": {"tested_on": "Enterococcus faecalis (MTCC 439)", "experiment": "Minimum inhibitory concentration, agar dilution method", "details": "MTCC439, 24 h, read-out: Minimum inhibitory concentration, E. faecalis"}, "[12]": {"tested_on": "Shigella flexneri (MTCC 1457)", "experiment": "Minimum inhibitory concentration, agar dilution method", "how_it_was_run": "as §1"}, "[13]": {"tested_on": "Candida albicans (MTCC 227)", "experiment": "Minimum inhibitory concentration, agar dilution method", "details": "Muller Hinton agar, 25 °C, 24 h"}, "[14]": {"details": "0.1 mL of 50 mg mL^-1 in DMSO per 8 mm well, 18-24 h, NA = no activity"}},
  "note": "Marks after values point to notes of the source that are not given here.",
  "data": [
    {"molecule": "O=c1cc[nH]c(=S)[nH]1", "note": "[tucH2, 2-thiouracil, reference compound]", "values": [
      {"measurement": "diameter of the inhibition zone, S. epidermidis", "setting": "[1]", "value": "inactive"},
      {"measurement": "IC50", "setting": "[2]; Homo sapiens, MG-63, 24 h", "value": 44.3, "unit": "µM"}
    ]},
    {"molecule": "S=c1cccc[nH]1", "note": "[PySH, pyridine-2-thione, reference compound]", "values": [
      {"measurement": "IC50", "setting": "[2]; Homo sapiens, MG-63, 24 h", "value": 29.7, "unit": "µM"}
    ]},
    {"molecule": "S=c1[nH]c2ccccc2[nH]1", "note": "[BzimSH, benz-imidazoline-2-thione]", "values": [
      {"measurement": "diameter of the inhibition zone, C. albicans", "setting": "[3]", "value": 13, "unit": "mm"}
    ]},
    {"molecule": "purine-6-thione [purSH2, reference compound]", "values": [
      {"measurement": "diameter of the inhibition zone, MRSA", "setting": "[4]", "value": 18, "unit": "mm"},
      {"measurement": "diameter of the inhibition zone, S. aureus", "setting": "[5]", "value": 13, "unit": "mm"},
      {"measurement": "diameter of the inhibition zone, S. epidermidis", "setting": "[1]", "value": "inactive"},
      {"measurement": "diameter of the inhibition zone, C. albicans", "setting": "[3]", "value": "inactive"}
    ]},
    {"molecule": "c1ccc(P(c2ccccc2)c2ccccc2)cc1", "note": "[PPh3, triphenylphosphine, reference compound]", "values": [
      {"measurement": "IC50", "setting": "[2]; Homo sapiens, MG-63, 24 h", "value": "> 100", "unit": "µM"}
    ]},
    {"molecule": "CNC(C)C1CCC(N)C(OC2C(N)CC(N)C(OC3OCC(C)(O)C(NC)C3O)C2O)O1", "note": "(stereo not drawn) [Gentamicin, reference compound]", "values": [
      {"measurement": "diameter of the inhibition zone, MRSA", "setting": "[4]", "value": "33 ^d mm"},
      {"measurement": "zone of inhibition at 50 µg/mL", "setting": "[4]; Staphylococcus aureus, MRSA, read-out: diameter of the inhibition zone, MRSA", "value": 33, "unit": "mm"},
      {"measurement": "diameter of the inhibition zone, S. aureus", "setting": "[5]", "value": "26 ^d mm"},
      {"measurement": "diameter of the inhibition zone, S. epidermidis", "setting": "[1]", "value": "25 ^d mm"},
      {"measurement": "diameter of the inhibition zone, E. faecalis", "setting": "[6]; [14]", "value": "27 ^d mm"},
      {"measurement": "zone of inhibition at 50 µg/mL", "setting": "[6]; Enterococcus faecalis, MTCC439, read-out: diameter of the inhibition zone, E. faecalis", "value": 27, "unit": "mm"},
      {"measurement": "diameter of the inhibition zone, S. flexneri", "setting": "[7]; [14]", "value": "34.5 ^d mm"},
      {"measurement": "zone of inhibition at 50 µg/mL", "setting": "[7]; Shigella flexneri, MTCC1457, read-out: diameter of the inhibition zone, S. flexneri", "value": 34.5, "unit": "mm"},
      {"measurement": "MIC", "setting": "[8]", "value": 10, "unit": "µg/mL"},
      {"measurement": "MIC", "setting": "[9]", "value": 0.5, "unit": "µg/mL"},
      {"measurement": "MIC", "setting": "[10]", "value": 30, "unit": "µg/mL"},
      {"measurement": "MIC", "setting": "[11]", "value": 30, "unit": "µg/mL"},
      {"measurement": "Minimum inhibitory concentration, S. flexneri", "setting": "[12]; Muller Hinton agar, 37 °C, 24 h", "value": 5, "unit": "µg/mL"},
      {"measurement": "MIC", "setting": "[12]; Shigella flexneri, MTCC1457, 24 h, read-out: Minimum inhibitory concentration, S. flexneri, Muller Hinton agar, 37 °C, 24 h", "value": 7, "unit": "µg/mL"}
    ]},
    {"molecule": "[Ag2(purSH2)2(dppm)2](NO3)2·2H2O [Complex 5]", "values": [
      {"measurement": "diameter of the inhibition zone, S. aureus", "setting": "[5]", "value": 12, "unit": "mm"},
      {"measurement": "diameter of the inhibition zone, S. epidermidis", "setting": "[1]", "value": 12, "unit": "mm"},
      {"measurement": "diameter of the inhibition zone, C. albicans", "setting": "[3]", "value": 17, "unit": "mm"},
      {"measurement": "Minimum inhibitory concentration, C. albicans", "setting": "[13]", "value": 50, "unit": "µg/mL"},
      {"measurement": "IC50", "setting": "[2]; MG63 cells, 24 h exposure, MTT, 570 nm", "value": 7.62, "unit": "µM"}
    ]},
    {"molecule": "C[C@@H]1[C@H](O)[C@@H](C)/C=C/C=C/C=C/C=C/C=C/C=C/C=C/[C@H](O[C@@H]2O[C@H](C)[C@@H](O)[C@H](N)[C@@H]2O)C[C@@H]2O[C@](O)(C[C@@H](O)C[C@@H](O)[C@H](O)CC[C@@H](O)C[C@@H](O)CC(=O)O[C@H]1C)C[C@H](O)[C@H]2C(=O)O", "note": "[Amphotericin B]", "values": [
      {"measurement": "diameter of the inhibition zone, C. albicans", "setting": "[3]", "value": "34 ^d mm"},
      {"measurement": "zone of inhibition at 50 µg/mL", "setting": "[3]; Candida albicans, MTCC227, read-out: diameter of the inhibition zone, C. albicans", "value": 34, "unit": "mm"}
    ]}
  ]
}
